These results are taken from PMC9033422 (RSC Advances, 2021).

Test [1] concerns human liver cancer cell lines SMMC-7721. As to the kind of experiment: MTT cytotoxicity, SMMC-7721 cells, 24 h. The conditions noted are these: SMMC-7721, 24 h, read-out: IC50 (μM)/24 h SMMC-7721. The format is cell-based. The method, boiled down:
(§1)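 Cells (1 × 10^4 per well, triplicate) were pre-cultured 24 h at 37 °C, then exposed 24 h at 37 °C to test compound at 10, 25, 50, 100 and 200 μg mL−1, with drug-free and DMSO solvent controls. MTT (2 mg mL−1 stock in PBS) was added for 4 h and formazan dissolved in DMSO. A568 was read; inhibition % = (A control − A dosed)/A control × 100.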

In test [2] the test system is human benign liver cell lines LO2. Description: MTT cytotoxicity, LO2 cells, 24 h. The format is cell-based. The following applies: L02, 24 h, read-out: IC50 (μM)/24 h LO2. Summed up: as §1
The test system of test [3] is human benign breast cell lines MCF-10A. Description: MTT cytotoxicity of 12a, MCF-10A cells, 48 h. The format is cell-based. The conditions noted are these: read-out: IC50 (μM)/48 h MCF-10A. The method, boiled down:
(§2)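 Seeding was 1 × 10^4 cells per well in triplicate, with 24 h pre-culture at 37 °C. No iron supplement was used. Test compound at 0.01, 0.1, 1, 10 and 25 μg mL−1 was given for 48 h at 37 °C, with drug-free and DMSO solvent controls. MTT (2 mg mL−1 stock in PBS) was added for 4 h, centrifuged, formazan dissolved in DMSO, and absorbance read at 568 nm.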

Test [4] has as its system human liver cancer cell lines SMMC-7721. Description: MTT cytotoxicity of 12a in Fe2+ environment, SMMC-7721 cells, 48 h. The class given is cell-based. The following applies: SMMC-7721, 48 h, read-out: IC50 (μM)/48 h SMMC-7721 with Fe2+. The method, boiled down: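 Cells at 1 × 10^4 per well, in triplicate, grew 12 h at 37 °C, then 12 h more in medium containing 100 μmol L−1 FeSO4. Medium was replaced with test compound (0.01, 0.1, 1, 10, 25 μg mL−1), with drug-free and DMSO solvent controls, for 48 h at 37 °C. MTT (2 mg mL−1 stock in PBS) was added for 4 h, formazan dissolved in DMSO, and A568 read.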

Test [5] has as its system human benign prostate cell lines RWPE-1. As to the kind of experiment: MTT cytotoxicity of 12a, RWPE-1 cells, 48 h. The following applies: RWPE-1, 48 h, read-out: IC50 (μM)/48 h RWPE-1. The class given is cell-based. The method, boiled down: as §2
Test [6] relates to human benign colon cell lines CCD18CO. Description: MTT cytotoxicity of 12a, CCD18CO cells, 48 h. The class given is cell-based. The conditions noted are these: CCD-18Co, read-out: IC50 (μM)/48 h CCD18CO. Summed up:
as §2

The test system of a further test is MHCC97H cell lines. Description: Annexin V-FITC/PI flow cytometry apoptosis assay. The class given is cell-based, human. The following applies: 48 h. The method, boiled down: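 MHCC97H cells were seeded in triplicate and pre-cultured 24 h at 37 °C. Medium was replaced with test compound at 0.01, 1 or 25 μg mL−1, alongside drug-free and DMSO solvent controls, for 48 h at 37 °C. Cells were detached with 0.25% trypsin without EDTA, stained with Annexin V-FITC/PI for 5–15 min at room temperature in the dark, and analysed by flow cytometry. Quadrants: live, early apoptotic, late apoptotic, necrotic.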

For the compound `COC1OC(=O)C(Br)=C1N1CCN(CCCCCC[C@H]2CN([C@@H]3OC4O[C@@]5(C)CC[C@H]6[C@H](C)CC[C@@H]([C@H]3C)[C@@]46OO5)CCS2(=O)=O)CC1` (stereo partly drawn) [Hybrid 12d, 3-Bromo-4-(4-(6-((2S)-1,1-dioxido-4-((3R,5aS,6R,8aS,9R,10R,12aR)-3,6,9-trimethyldecahydro-3H-3,12-epoxy[1,2]dioxepino[4,3-i]isochromen-10-yl)thiomorpholin-2-yl)hexyl)piperazin-1-yl)-5-methoxyfuran-2(5H)-one], the IC50 in test [1] amounted to 340 ± 20 µM; in test [2], 370 ± 40 µM.

`COC1OC(=O)C(Cl)=C1N1CCN(CCCCCC[C@H]2CN([C@@H]3OC4O[C@@]5(C)CC[C@H]6[C@H](C)CC[C@@H]([C@H]3C)[C@@]46OO5)CCS2(=O)=O)CC1` (stereo partly drawn) [Hybrid 12a, 3-Chloro-4-(4-(6-((2S)-1,1-dioxido-4-((3R,5aS,6R,8aS,9R,10R,12aR)-3,6,9-trimethyldecahydro-3H-3,12-epoxy[1,2]dioxepino[4,3-i]isochromen-10-yl)thiomorpholin-2-yl)hexyl)piperazin-1-yl)-5-methoxyfuran-2(5H)-one]: the IC50 in test [3] was found to be 40 ± 40 µM; in test [4], 20 ± 30 µM; in test [1], 30 ± 40 µM; in test [5], 100 ± 30 µM; in test [6], 60 ± 40 µM; in test [2], 700 ± 20 µM. For the same compound, the percentage of apoptosis came to 7.67% in the test with MHCC97H cell lines (0.01 μg mL^−1 (lowest concentration)) and 59.76% with MHCC97H cell lines (25 μg mL^−1 (highest concentration)).

Regarding `C[C@H]1[C@H](N2CCS(=O)(=O)[C@@H](CCCCCCN3CCN(C4=C(Cl)C(=O)OC4O[C@H]4CC5CCC4(C)C5(C)C)CC3)C2)O[C@@H]2O[C@@]3(C)CC[C@H]4[C@H](C)CC[C@@H]1[C@@]24OO3` (stereo partly drawn) [Hybrid 12c, 3-Chloro-4-(4-(6-((S)-1,1-dioxido-4-((3R,5aS,6R,8aS,9R,10R,12R,12aR)-3,6,9-trimethyldecahydro-3H-3,12-epoxy[1,2]dioxepino[4,3-i]isochromen-10-yl)thiomorpholin-2-yl)hexyl)piperazin-1-yl)-5-(((2S)-1,7,7-trimethylbicyclo[2.2.1]heptan-2-yl)oxy)furan-2(5H)-one], the IC50 in test [1] was determined as 70 ± 40 µM; in test [2], 70 ± 30 µM.

For the compound `CC[C@]1(O)C[C@H]2CN(CCc3c([nH]c4ccccc34)[C@@](C(=O)OC)(c3cc4c(cc3OC)N(C=O)[C@H]3[C@@](O)(C(=O)OC)[C@H](OC(C)=O)[C@]5(CC)C=CCN6CC[C@]43[C@@H]65)C2)C1` [VCR, vincristine, reference compound], the IC50 in test [1] was 270 ± 30 µM; in test [2], 300 ± 20 µM.

Take `C[C@H]1[C@@H](O)O[C@@H]2O[C@@]3(C)CC[C@H]4[C@H](C)CC[C@@H]1[C@@]24OO3` [DHA, Dihydroartemisinin, reference compound]: the IC50 in test [1] is above 700 µM; in test [2], 220 ± 40 µM.

For `CC(C)[C@@H]1CC[C@@H](C)C[C@@H]1O[C@H]1OC(=O)C(Br)=C1N1CCN(CCCCCC[C@H]2CN([C@@H]3OC4O[C@@]5(C)CC[C@H]6[C@H](C)CC[C@@H]([C@H]3C)[C@@]46OO5)CCS2(=O)=O)CC1` (stereo partly drawn) [Hybrid 12e, (5S)-3-Bromo-4-(4-(6-((2S)-1,1-dioxido-4-((3R,5aS,6R,8aS,9R,10R,12aR)-3,6,9-trimethyldecahydro-3H-3,12-epoxy[1,2]dioxepino[4,3-i]isochromen-10-yl)thiomorpholin-2-yl)hexyl)piperazin-1-yl)-5-(((1S,2S,5R)-2-isopropyl-5-methylcyclohexyl)oxy)furan-2(5H)-one], the values for the IC50 in test [1] and in test [2] were 210 ± 20 µM and 330 ± 30 µM, respectively.

Regarding `C[C@H]1[C@H](N2CCS(=O)(=O)[C@@H](CCCCCCN3CCN(C4=C(Br)C(=O)O[C@@H]4O[C@H]4CC5CCC4(C)C5(C)C)CC3)C2)O[C@@H]2O[C@@]3(C)CC[C@H]4[C@H](C)CC[C@@H]1[C@@]24OO3` [Hybrid 12f, (5S)-3-Bromo-4-(4-(6-((S)-1,1-dioxido-4-((3R,5aS,6R,8aS,9R,10R,12R,12aR)-3,6,9-trimethyldecahydro-3H-3,12-epoxy[1,2]dioxepino[4,3-i]isochromen-10-yl)thiomorpholin-2-yl)hexyl)piperazin-1-yl)-5-(((2S)-1,7,7-trimethylbicyclo[2.2.1]heptan-2-yl)oxy)furan-2(5H)-one], the values for the IC50 in test [1] and in test [2] were 220 ± 30 µM and 300 ± 30 µM, respectively.

In the case of `CC(C)[C@@H]1CC[C@@H](C)C[C@@H]1O[C@H]1OC(=O)C(Cl)=C1N1CCN(CCCCCC[C@H]2CN([C@@H]3OC4O[C@@]5(C)CC[C@H]6[C@H](C)CC[C@@H]([C@H]3C)[C@@]46OO5)CCS2(=O)=O)CC1` (stereo partly drawn) [Hybrid 12b, (5S)-3-Chloro-4-(4-(6-((2S)-1,1-dioxido-4-((3R,5aS,6R,8aS,9R,10R,12aR)-3,6,9-trimethyldecahydro-3H-3,12-epoxy[1,2]dioxepino[4,3-i]isochromen-10-yl)thiomorpholin-2-yl)hexyl)piperazin-1-yl)-5-(((1S,2S,5R)-2-isopropyl-5-methylcyclohexyl)oxy)furan-2(5H)-one], the values for the IC50 in test [1] and in test [2] were 320 ± 30 µM and 360 ± 30 µM, respectively.
